Among the data in PubChem BioAssay AID1040 (The Scripps Research Institute Molecular Screening Center, 2008) are inhibition values, retold here.

Each structure is given as a SMILES string. Hit rate of the full screen: of about 200,000 compounds, about 2,000 (1%) were called active. What follows is part of a selection rich in actives, with near analogues and random picks from the rest. Values without a mark were called inactive.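 How the source made its calls: active means inhibition above the campaign mean inhibition of all tested compounds plus 3 SD (cut at about 20% in these data); inactive means the rest.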

Sequence of Neuropeptide Y receptor type 1 (Homo sapiens) (P25929 whole entry, looked up): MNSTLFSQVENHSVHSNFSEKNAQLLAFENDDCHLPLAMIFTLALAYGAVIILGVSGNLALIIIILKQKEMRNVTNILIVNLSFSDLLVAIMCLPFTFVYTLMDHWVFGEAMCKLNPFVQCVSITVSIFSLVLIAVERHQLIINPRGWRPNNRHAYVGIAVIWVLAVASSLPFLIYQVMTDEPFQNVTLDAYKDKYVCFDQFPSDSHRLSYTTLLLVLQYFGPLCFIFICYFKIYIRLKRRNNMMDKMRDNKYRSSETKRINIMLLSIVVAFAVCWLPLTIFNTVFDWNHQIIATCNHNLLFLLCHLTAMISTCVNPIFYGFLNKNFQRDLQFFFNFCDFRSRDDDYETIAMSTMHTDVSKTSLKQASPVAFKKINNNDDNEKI

The target of this experiment is Neuropeptide Y receptor type 1 (Homo sapiens) (UniProt P25929). Nature of the experiment: NPY-Y1 receptor antagonists, primary screen, cell-based (AID 1040).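 Further: 0% = DMSO wells given NPY plus isoproterenol and 100% = isoproterenol alone without NPY.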 The settings on record: HEK293-CNG Y1 cells, membrane potential fluorescence; at 3.6 µM; active compounds read high; NPY at EC95, then isoproterenol. The procedure, abridged:
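Material: HEK293 cells co-expressing NPY Y1 receptor and cyclic-nucleotide gated channel. Timing: compound incubation 1 h at room temperature, readout 45 min post-stimulation. Signal: fluorescence, membrane potential probe.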
Regarding `CCOc1ccc(C(CCc2ccccc2)NC(=O)c2ccc(OC)c(OC)c2)cc1OCC` (stereo not drawn), the inhibition was -0.85%.

`COc1ccc(-n2cnc3cc(NCc4ccco4)ccc32)cc1`: the inhibition is -4.2%.

On to `O=C(CN1C(=O)NC2(CCCCCC2)C1=O)NC1CC1`, for which the inhibition was 0.75%.

As to `CCCOc1ccc(N/C=C/C(=O)C(C)(C)C)cc1`, the inhibition is -0.02%.

With `Cc1ccc(C(C(=O)NCc2ccco2)N(CC2CCCO2)C(=O)Cn2nnc3ccccc32)cc1` (stereo not drawn), the inhibition was 2.99%.

For `Cn1c(=O)c2c(ncn2CCc2ccccc2)n(C)c1=O`, the inhibition was -0.86%.

For `COc1ccc(F)cc1C(=O)C1CCCN(C(=O)CCc2ccccn2)C1` (stereo not drawn), the inhibition is 6.35%.

With `CC(C)C(c1nnnn1C1CCCC1)N1CCN(c2ccccc2F)CC1` (stereo not drawn), the inhibition is 10.8%.

As for `Cc1ccc2cc(CN(c3ccc(C)c(C)c3)S(C)(=O)=O)c(=O)[nH]c2c1`, the inhibition is -0.43%.

Regarding `C/C(=C\c1ccccc1)C1NC(=O)c2c(sc3c2CCCC3)N1` (stereo not drawn), the inhibition is -4.04%.

Take `O=C(COc1cccc(F)c1)Oc1ccc(C(=O)c2ccccc2)cc1`: the inhibition was 2.24%.

On to `CCCc1[nH]nc2c1C(C1CC=CCC1)C(C#N)=C(N)O2` (stereo not drawn), for which the inhibition is -5.43%.

With `c1ccc2[nH]c(-c3nc4ccccc4[nH]3)nc2c1`, the inhibition was 0.38%.

`CN1CCNC(=O)C1CC(=O)NCCC1=CCCCC1` (stereo not drawn): the inhibition is 1.21%.

In the case of `Cc1c(/C=N\NC(=O)c2cc3ccccc3o2)c2ccccc2n1C`, the inhibition is 8.68%.

As to `COC(=O)C1=C(C)N(c2ccc(C)cc2)/C(=C/c2ccc(O)cc2)C1=O`, the inhibition is 2.2%.

As for `Fc1ccc2nc(-c3ccccc3)nc(SCc3nnc(-c4ccccc4)o3)c2c1`, the inhibition is 2.58%.

Regarding `O=C1C2N=NN(CC(=O)N3N=C(c4cccc5ccccc45)CC3c3ccccc3)C2C(=O)N1c1ccccc1` (stereo not drawn), the inhibition was 6.21%.

For the molecule `c1ccc(-c2nnc(N3CCOCC3)c3ccccc23)cc1`, the inhibition was -0.9%.

As to `O=C(Nc1cccc(Cl)c1)c1cc([N+](=O)[O-])ccc1N1CCN(CCO)CC1`, the inhibition is 0.17%.

With `COc1ccc(-n2nc3c(c2NC(=O)c2ccc(N4C(=O)CCC4=O)cc2)CSC3)cc1`, the inhibition is 2.78%.

With `COc1cccc(OC)c1C(=O)NC(=S)Nc1ccc(N2CCOCC2)c(Cl)c1`, the inhibition was 9.33%.

With `COC(=O)c1nc2n(n1)C(c1ccc([N+](=O)[O-])cc1)C(C(=O)Nc1ccc(Cl)cc1)=C(C)N2` (stereo not drawn), the inhibition is -1.89%.

Take `COc1ccc(NC(=O)CSc2nc(N)c(-c3ccccc3)c(=O)[nH]2)cc1`: the inhibition is 7.14%.

As to `CCOC(=O)Nc1ccccc1N1C(=O)c2ccccc2C1=O`, the inhibition was -3.15%.

For the molecule `COC(=O)c1ccc(COC(=O)c2cnccn2)cc1`, the inhibition is -0.5%.

As for `Cc1ccc(N2C(=O)C3N=NN(CC(=O)N4N=C(c5cccc6ccccc56)CC4c4ccccc4)C3C2=O)cc1` (stereo not drawn), the inhibition is 20.5% (active).

`COc1ccccc1N1CCN(C(=O)CN(Cc2ccc(Cl)cc2)S(C)(=O)=O)CC1`: the inhibition was 20.4% (active).

For the molecule `COc1ccc(CS(=O)/C(Cl)=C(/Cl)C(=O)Nc2ccc(OC)nc2)cc1` (stereo not drawn), the inhibition is 11.2%.

For `OC(COc1cccc(OCC(O)CN2CCCC2)c1)CN1CCCC1` (stereo not drawn), the inhibition is 6.73%.

With `COc1ccc(CCNc2nc(-c3cccc(NC(C)=O)c3)cs2)cc1OC`, the inhibition is 6.08%.

`CC(=O)c1cc(-c2ccccc2)n(CCC(=O)NC2CCCCCC2)c1C`: the inhibition was 2.33%.

Regarding `Cc1ccc(C(=O)NCC(=O)O)s1`, the inhibition was -2.04%.

Take `CCOc1ccc(CCNC(=O)C2=C(C)C(=O)OC23CCC(C)CC3)cc1OCC` (stereo not drawn): the inhibition was 8.46%.

Turning to `Cc1cc2c(c(=O)n1C)C(C(C)C)C(C#N)=C(N)O2` (stereo not drawn), the inhibition is 9.44%.

`Cc1cc(C(C)(C)C)oc1C(=O)N(CC(=O)NC1CCCC1)Cc1ccc(Cl)cc1`: the inhibition was 28.1% (active).

Take `COc1ccc(OC)c(NC(=O)CSc2nc3cccnc3n2C)c1`: the inhibition was 10.8%.

Consider `Cc1cccc2cc(CN(Cc3cccs3)C(c3nnnn3C3CCCC3)C(C)C)c(=O)[nH]c12` (stereo not drawn), for which the inhibition is 14.5%.

Regarding `c1ccc2c(NC3C4CC5CC(C4)CC3C5)nc(N3CCOCC3)nc2c1` (stereo not drawn), the inhibition is 31.8% (active).

Regarding `CC(C)C(=O)Nc1oc(-c2ccccc2)cc1C#N`, the inhibition was 3.99%.

In the case of `Cc1ccc2nc(-c3ccncc3)cc(C(=O)Nc3ccc4c(c3)OCCO4)c2c1`, the inhibition was 4.85%.

Regarding `CCOC(=O)CSc1nc2c(sc(=S)n2CCc2ccccc2)c(=O)n1Cc1ccco1`, the inhibition is 34.8% (active).

Take `Cc1cccc(C)c1OCC(=O)NC(Cc1c[nH]c2ccccc12)C(=O)O` (stereo not drawn): the inhibition is 6.9%.

Take `COc1ccccc1OCc1ccc(C(=O)N2CCN(C)CC2)o1`: the inhibition was 6.16%.

`O=C(CSc1nc2ccc(Nc3nc(N4CCOCC4)nc(N4CCOCC4)n3)cc2s1)NCc1ccco1`: the inhibition is 2.78%.

Turning to `Cc1cc(SCC(=O)c2ccccc2)nc(SCC(=O)c2ccccc2)n1`, the inhibition was 18.3%.

Regarding `O=C1c2ccccc2C(=O)N1c1ccccc1S(=O)C(F)(F)F` (stereo not drawn), the inhibition is 21.4% (active).

For the molecule `CCc1cccc(NC(=O)CCNS(=O)(=O)c2cccc3nonc23)c1`, the inhibition is 0.89%.

As for `O=C(Nc1ccccc1N1CCCCC1)c1cccc(F)c1`, the inhibition was 13.7%.

With `COc1ccccc1CNC(=O)C1CCN(c2nc3ccccc3o2)CC1`, the inhibition is -3.62%.

Consider `CCOC(=O)c1[nH]c2c(c1C)C(=O)CC(c1ccc(N(C)C)cc1)C2` (stereo not drawn), for which the inhibition was 6.58%.

With `Cc1cccc(N2CCC(NCc3c(C(=O)N4CCCCC4)nc4c(C)cccn34)CC2)c1`, the inhibition was 11%.

As for `COc1ccc(C2Nc3ccccc3C(=O)N2Cc2ccccc2)cc1Cn1nnc2ccccc21` (stereo not drawn), the inhibition was 27.9% (active).

Turning to `COc1cc2c(cc1/C=C1/NC(=O)N(c3ccccc3)C1=O)OCO2`, the inhibition is 6.09%.

With `O=C(Nc1ccc(N2C(=O)c3cccc4cccc(c34)C2=O)cc1)c1ccc(N2CCCCC2)c([N+](=O)[O-])c1`, the inhibition was -0.12%.

As for `N#Cc1ccc(N2Cc3ccccc3/C2=N/C(=O)Nc2ccc(Cl)cc2)cc1`, the inhibition is -0.16%.

Regarding `Cn1c(-c2ccccc2)c[n+]2c1CCCCC2`, the inhibition is 6%.

`CC(=O)Nc1nonc1-c1nc2ccccc2n1Cc1ccccn1`: the inhibition is 1.23%.

On to `Cc1ccc(-n2nc3cc(C)c(NC(=O)c4cccnc4)cc3n2)cc1`, for which the inhibition was -4.27%.

For `O=C(Nc1ccc(F)cc1)N1CCCC(c2nc3c(nnn3Cc3ccccc3Cl)c(=O)[nH]2)C1` (stereo not drawn), the inhibition is -6.56%.

Take `CCCCCCCCn1c2c(c(=N)c3c1CCC3)CCCC2`: the inhibition was 81.5% (active).

For the molecule `COc1cc(OC)nc(S(C)(=O)=O)n1`, the inhibition is -1.87%.

Consider `Cc1ccc(C(=O)N/C(=C/c2cccs2)C(=O)N2CCCCC2)cc1`, for which the inhibition is 0.27%.

For the molecule `CCOC(=O)CSc1nc2c(c(=O)n(C)c(=O)n2C)n1Cc1ccccc1F`, the inhibition is 1.86%.

Regarding `COc1ccc(-c2cc(-c3ccc(N)cc3)nc(N)c2C#N)cc1OC`, the inhibition is 7.06%.

`O=C(/C=C/c1ccco1)Nc1cccc(-c2nc3ccccc3[nH]2)c1`: the inhibition was 20.3% (active).

As for `Cc1ccc(-c2cc(C(=O)N3CCc4ccccc4C3)no2)cc1`, the inhibition was 28.6% (active).

Consider `CN(C)CCSc1nc(N)c2c3c(sc2n1)COC(C)(C)C3`, for which the inhibition was 1.6%.

Regarding `COc1ccc2nc(Nc3nc4ccc(NC(C)=O)cc4s3)sc2c1`, the inhibition is -4.47%.

In the case of `CCS(=O)(=O)n1nc(-c2ccc(OC)cc2)nc1SC`, the inhibition is 3.74%.

On to `Cc1ccc(SCCC(=O)OCC(=O)Nc2ncc(Cl)cc2Cl)cc1`, for which the inhibition was 20.4% (active).

`Cc1ccc(CNC(=O)C2CCCN(S(C)(=O)=O)C2)cc1` (stereo not drawn): the inhibition was 0.15%.

Consider `CN(C)CCCO/N=C(\c1ccccc1)c1ccncc1`, for which the inhibition was -1.1%.

Consider `COc1ccc(-c2cc(C(=O)n3cnc4ccccc43)c3ccccc3n2)cc1`, for which the inhibition was 26.2% (active).

Take `CS/C(=C\[N+](=O)[O-])Nc1ccc(C)cc1`: the inhibition was 10.6%.

`O=C1NC(=Nc2ccc(Cl)cc2)SC1Cc1cccc(Cl)c1Cl` (stereo not drawn): the inhibition was -1.29%.

Regarding `COCCNC(=O)COc1ccc(C)c(C)c1`, the inhibition is -3.6%.

Take `Cc1ccc(O)c(CCc2ccccc2)n1`: the inhibition is 1.07%.

Consider `CCCCCCn1c(CN2CCCCC2)nc2c1c(=O)n(C)c(=O)n2C`, for which the inhibition is 11.1%.

`CC(C[N+](C)(C)C)OC(N)=O` (stereo not drawn): the inhibition was -2.3%.

On to `Cc1ccc(Cl)cc1N1CCN(C(=O)c2cccc3c(=O)c(C)c(-c4ccccc4)oc23)CC1`, for which the inhibition is 4.2%.

As for `C=CCOC(=O)C1=C(C)OC(N)=C(C#N)C1c1ccc(F)cc1` (stereo not drawn), the inhibition is -1.17%.

As to `O=C(CN1C(=O)NC(Cc2ccccc2)(Cc2ccccc2)C1=O)NCC1CCCCC1`, the inhibition was 68.1% (active).

Regarding `O=C(/C=C/c1ccc(OCc2c(F)cccc2Cl)cc1)N1CCOCC1`, the inhibition was 5.45%.

In the case of `CC1CCc2c(sc3nc4n(c(=O)c23)CCS4)C1` (stereo not drawn), the inhibition is -3.28%.

In the case of `Cc1nc([N+](=O)[O-])c(NCCCO)n1Cc1ccccc1`, the inhibition is -2.13%.

On to `CN1CCN(C(=O)/C(=C\c2cccs2)NC(=O)c2cccs2)CC1`, for which the inhibition was -0.85%.

In the case of `O=C(CN1C(=O)NC2(CCCC2)C1=O)NCC1CCCO1` (stereo not drawn), the inhibition is -1.75%.

Consider `N=c1n(CCc2ccccc2)c2ccccc2n1Cc1ccccc1F`, for which the inhibition is 24.2% (active).

`CCCCCCC(=O)Nc1nc(C)c(-c2csc(Nc3cccc(OC)c3)n2)s1`: the inhibition was 28.2% (active).

As to `O=C(CSc1nc2cc3c(cc2c(=O)n1CCC1=CCCCC1)OCO3)NCc1ccco1`, the inhibition is 26.8% (active).

Consider `Cc1ccc(OCC(=O)Nn2cnc3ccccc32)cc1`, for which the inhibition is 8.06%.

For `O=C(Nc1nc2ccc([N+](=O)[O-])cc2s1)c1ccc(S(=O)(=O)N2CCCc3ccccc32)cc1`, the inhibition was -0.71%.
